Assay results taken from article PMC3056322 (Journal of the American Chemical Society, 2010).
Non-standard residues stand in square brackets, D forms with d. Residues, ends and D or L forms follow the SMILES beside them. pS = N[C@@H](COP(=O)(O)O)C(=O)O

B1: Pin1 PPIase domain (protein)
chain: PARVRCSHLLVKHSQSRRPSSWRQEKITRTKEEALELINGYIQKIKSGEEDFESLASQFSDCSSAKARGDLGAFSRGQMQKPFEDASFALRTGEMSGPVFTDSGIHIILRTE

What was measured:
[1] = biological target: T1, Pin1-PPIase (truncated human Pin1 construct omitting the WW domain) (Homo sapiens, UniProt Q13526); test: Natural abundance 13C CPMG relaxation dispersion of ligand with Pin1-PPIase; assay type: binding
[2] = biological target: T1, Pin1-PPIase (truncated human Pin1 construct omitting the WW domain); test: 2-D 1H–1H EXSY of cis–trans isomerization with Pin1-PPIase; assay type: biochemical; conditions: 1H–1H EXSY of attached P4 Hδ protons
Summary of the method: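 2-D 1H–1H EXSY was run on an acetylated, amidated phospho-Ser-Pro pentapeptide substrate with Pin1-PPIase. Enzyme levels relative to ligand were raised up to 20%. Cis–trans exchange rate and cis population were taken from the EXSY data.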

[3] = biological target: T1, Pin1-PPIase (truncated human Pin1 construct omitting the WW domain); test: 15N–1H chemical shift perturbation ligand titration; assay type: binding
Summary of the method: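 Pin1-PPIase was titrated with the test compound, and the protein's amide 15N–1H chemical shift perturbations were followed. Kd was obtained by fitting the resulting binding isotherms.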

[4] = biological target: T2, FFpSPR substrate phosphopeptide (SMILES CC(=O)N[C@@H](Cc1ccccc1)C(=O)N[C@@H](Cc1ccccc1)C(=O)N[C@@H](COP(=O)(O)O)C(=O)N1CCC[C@H]1C(=O)N[C@@H](CCCNC(=N)N)C(N)=O); test: NMR chemical shift titration
T2 chain: Ac-FF[pS]PR-NH2

[5] = biological target: T3, cis-locked alkene isostere inhibitor (also: pSer-Pro amide replaced by (Z)CH=C alkene isostere); test: NMR chemical shift titration
T3 chain: Ac-FF[pS]PR-NH2

[6] = biological target: T4, trans-locked alkene isostere inhibitor (also: pSer-Pro amide replaced by (E)CH=C alkene isostere); test: NMR chemical shift titration
T4 chain: Ac-FF[pS]PR-NH2

[7] = side-chain P4-Cδ, 1% Pin1-PPIase, two-state fit

T1 sequence (Q13526 50-163 limits assumed): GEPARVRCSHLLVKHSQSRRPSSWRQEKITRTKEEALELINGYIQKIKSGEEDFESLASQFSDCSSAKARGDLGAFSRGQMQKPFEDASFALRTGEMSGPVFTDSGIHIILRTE

Molecule | kex ([1]; P4-Cα and F1-Cα, 1% Pin1-PPIase) | C-terminal R5-Cα dispersion ([1]; R5-Cα, 1% Pin1-PPIase) | kex [1, 7] | pminor [1, 7] | 13C dispersion at lower temperature ([1]; with Pin1-PPIase, lower temperature) | pCIS ([2]; cis population) | kex,CIS/TRANS ([2]; cis–trans isomerization) | Kd [3] | Kd [4] | Kd [5] | Kd [6]
CC(=O)N[C@@H](Cc1ccccc1)C(=O)N[C@@H](Cc1ccccc1)C(=O)N[C@@H](COP(=O)(O)O)C(=O)N1CCC[C@H]1C(=O)N[C@@H](CCCNC(=N)N)C(N)=O [FFpSPR, Ac-Phe-Phe-pSer-Pro-Arg-NH2] (Ac-FF[pS]PR-NH2) | 200 to 800 s⁻¹ | strong dispersion | 85 ± 9 s⁻¹ | 17 ± 4% | decrease in FFpSPR dispersion | 12 ± 2% | 87 ± 4 s⁻¹ | 203 ± 46 µM | – | – | –
B1 | – | – | – | – | – | – | – | – | 203 µM | 7 µM | 78 µM
